The sample as a whole holds a higher share of hits than the screen did.
Hep lipid drop: inhibitors of hepatocyte lipid droplet formation, primary screen, imaging, high-throughput imaging, BODIPY stain | 240,000 compounds, 0.4% hits | AML12 mouse hepatocytes, oleate lipid droplets | inhibition, % at 6.5 µM;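 active means lipid droplet intensity inhibited by at least 50%, with more than 500 cells counted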
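Material – mouse AML12 hepatocyte cell line, fixed after treatment · Compound dosing – one dose, 6.5 µM compound · Times – compound with oleate, overnight · Measured by – Image-based BODIPY and DAPI two-channel analysis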
DTT redox prof: compounds producing H2O2 with reducing agent – biochemical, NIH compound library profiling, artefact control for MLSCN library redox annotation, primary screen; activation, % at 10 µM; DTT-dependent redox cycling H2O2, phenol red/HRP absorbance; 100% = 100 µM peroxide control, 0% = buffer; 200,000 compounds, 0.03% hits;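 active means activation of at least 50% relative to the plate's high and low controls in the primary single-dose screen; inactive means activation below 50%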;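 further: compound incubated with DTT at 0.8 mM final as the reducing agent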
T cruzi inh: inhibitors of intracellular T. cruzi growth, primary screen, luminescence, NIH3T3 host cells. T. cruzi beta-gal in NIH3T3, 90 h. inhibition, % (test concentration not listed). 300,000 compounds, 1.4% hits;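 active means mean inhibition across valid replicates above about 55%, limit read from the data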;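 further: signal also drops with host cell toxicity which is not excluded here; 0% = plate median of DMSO wells and 100% = zero luminescence signal; higher percent means less beta-gal luminescence so fewer parasites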
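Material: NIH/3T3 host cells with β-galactosidase reporter T. cruzi; Input: 5,000 host fibroblasts per well; Medium: DMEM, 2% fetal bovine serum; Compound: 50 nL DMSO compound solution per well; Schedule: 3 h host attachment, then at least 90 h co-culture; Detection: luminescent β-galactosidase signal after 60 min lysis.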
L major viab: Leishmania major promastigote growth inhibition, primary screen; Leishmania major promastigotes, resazurin fluorescence viability; inhibition, % at 10 µM; 200,000 compounds, 9% hits; AID 1063, 2008; in the data active means inhibition above about 50%;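 further: promastigotes grown with compound for 44 hours at 28 °C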
MPTP block: mitochondrial permeability transition pore inhibitors, primary screen, biochemical, isolated mouse mitochondria, absorbance | Ca2+ swelling absorbance, 30 min | inhibition, % at 10 µM | 360,000 compounds, 1.4% hits | AID 602449, 2012;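 active means inhibition of 50% or more, scaled per plate between neutral and stimulator controls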;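 further: 0% = DMSO wells given calcium and 100% = 1 mM EGTA wells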
The depositor's hits bear a star; x = no result shown.

SMILES | Hep lipid drop | DTT redox prof | T cruzi inh | L major viab | MPTP block
Cc1ccc(N=C2NC(=O)/C(=C\c3ccsc3)S2)c(C)c1 | 20 | -1 | 18 | 8 | 13
CCNc1nc(SCCOc2ccc(Cl)cc2Cl)nc(N(C)C)n1 | -34 | -1 | 31 | 56* | 2
Cc1ccc(S(=O)(=O)NCc2ccc(C(=O)N3CCN(Cc4ccccc4)CC3)cc2)cc1 | -3 | 0 | 15 | 77* | 0
COc1cc(C)c(S(=O)(=O)N2CCOCC2)cc1C(C)C | -2 | 2 | 3 | 1 | 1
O=C(Nc1ccccc1)C1=C[C@@H](C2CCCCC2)C[C@@H](OCCCCO)O1 | -7 | 0 | 2 | 92* | -1
O=C(Nc1cccc(Cl)c1)NC1CC2CCC(C1)N2Cc1ccco1 (centres undefined) | 3 | -2 | 11 | 5 | -1
CC(Cc1ccccc1)NC(=O)CN1C(=O)c2ccccc2S1(=O)=O (centres undefined) | -7 | x | -9 | x | 0
COc1cc(OC)nc(NC(=O)COC(=O)c2cccc(Cl)c2)n1 | -2 | -4 | -10 | -5 | -1
Cc1c(NC(=O)CN2C(=O)NC3(CCCCC3)C2=O)c(=O)n(-c2ccccc2)n1C | -6 | 0 | 9 | -1 | 1
O=C(CSc1nnc(-c2ccc(F)cc2)c2ccccc12)Nc1cccc(Cl)c1 | -19 | 1 | 60* | 10 | 0
CCOC(=O)c1cnc(-n2nc(C)cc2C)nc1NCc1ccc2c(c1)OCO2 | -2 | 0 | 70* | 8 | 0
CC(NC(=O)CCCc1ccccc1)c1ccncc1 (centres undefined) | 1 | x | 4 | x | -1
COc1cc(/C=N/NC(=O)CSc2nc3ccccc3n2C)cc(OC)c1OC | -2 | -1 | 0 | 6 | 0
C=CCN1C(=O)CSc2ccc(C(=O)NCc3ccco3)cc21 | x | -1 | 3 | 0 | -1
O=C(O)CNS(=O)(=O)c1ccc(C2CCCCC2)cc1 | 6 | -1 | -6 | -7 | -1
COc1ccc(CCN(Cc2ccccn2)C(=S)Nc2cccc(SC)c2)cc1OC | -16 | -1 | 8 | 15 | -2
CSCc1cc(N2CCCC2)nc(-c2ccccc2)n1 | 2 | -1 | 15 | 68* | -2
CCOC(=O)C1=C(C)NC(C)=C(C(=O)OCC)C1c1cc(N)ccc1OC(F)F | -51 | 1 | 31 | 55* | 4
COc1cccc(-c2csc(N3CCN(C(=S)Nc4ccccc4Cl)CC3)n2)c1 | x | -7 | 8 | 100* | 4
CCCCCOc1ccc(/C(C)=N/NC2=NCCN2)cc1 | -1 | x | 44 | x | 49
Clc1ccc(OCCCCCN2CCCC2)c(Br)c1 | 5 | 0 | 68* | 98* | -5
COc1ccccc1N(Cc1ccccc1)S(=O)(=O)c1cccc(C(=O)N2CCCCC2)c1 | x | x | x | x | -1
CNC(=S)N1N=C(c2ccc(C)cc2)CC1c1ccc(Cl)cc1 (centres undefined) | 14 | 0 | 41 | 100* | 5
Cc1ccc(NC(=S)NC2CCN(Cc3ccccc3)CC2)c(C)c1 | -14 | 0 | 9 | 91* | 6
CCOc1cc(/C=N/NC(=O)CN2CCOCC2)ccc1OCc1ccccc1 | -8 | 0 | -2 | 6 | 0
SMILES | Hep lipid drop | DTT redox prof | T cruzi inh | L major viab | MPTP block
Cc1cc(NCCCN(C)C)n2nc(-c3cccs3)cc2n1 | 17 | 1 | 16 | 77* | 0
CCCc1nc2cc(C)c(Br)c(C)n2c1Cc1ccsc1 | x | x | x | x | 2
COc1ccc(-c2ccc(C(C)=O)cc2)cc1[C@H]1[C@H]2C=CC[C@@H](C)[C@@H]2C(=O)N1Cc1ccccc1 | -5 | x | 60* | x | 0
COc1cc(/C=C2\C(=N)N3N=C(S(C)(=O)=O)SC3=NC2=O)ccc1OC(=O)c1ccco1 | -12 | x | 5 | x | 0
Cc1cc(C)c2sc(N(CCN(C)C)C(=O)CCS(=O)(=O)c3ccccc3)nc2c1 | 40 | x | 30 | x | 2
C=CCc1ccccc1OCC(O)CN1CCN(c2ccccc2OC)CC1 (centres undefined) | x | 1 | 7 | 27 | 2
Cc1ccc(C(C)C)c(OCCCN2CC(C)OC(C)C2)c1 (centres undefined) | -5 | 4 | 0 | 97* | -1
O=C(Nc1nc(-c2ccccc2)c(C(=O)c2ccccc2)s1)c1ccc(S(=O)(=O)N2CCCCC2)cc1 | 0 | 0 | 23 | 16 | 21
COc1ccc(C2=NN(C(=O)c3cccs3)C(c3ccccc3O)C2)cc1 (centres undefined) | 19 | 0 | 60* | 41 | 8
COc1ccc(CNC(=S)Nc2ccc(OC)cc2)cc1 | 20 | 0 | -10 | 52* | -1
CC(C)C(=O)NC(=S)Nc1ccccc1N1CCN(C(=O)c2ccc(Cl)cc2)CC1 | -13 | -1 | 64* | 35 | 1
COc1ccc2nc(C)cc(Nc3ccccc3O)c2c1 | -18 | -1 | 14 | 59* | 0
CCOC(=O)C1=C(C)N(C)C(C)=C(C(=O)OCC)C1c1cccnc1 | -15 | 0 | 0 | 95* | -1
O=S1(=O)c2ccc(Br)cc2N2CCC[C@@H]2CN1Cc1ccccc1 | x | x | x | x | -1
CCn1c(C)c(C(C)=O)c(N2CCN(c3cccc(Cl)c3)CC2)nc1=S | -8 | 0 | -3 | -5 | -2
O=C(CN1CCN(S(=O)(=O)N2CCOCC2)CC1)Nc1cc(Cl)ccc1Cl | -9 | x | -7 | x | 0
COc1ccc(N2CCN(C(CNC(=O)c3ccco3)c3cccnc3)CC2)cc1 (centres undefined) | x | 0 | 42 | 46 | -7
CCOc1ccc(CN2CCN(Cc3cccc4c3OCO4)CC2CCO)cc1 (centres undefined) | -20 | -1 | 97* | 77* | -1
C=CCNc1oc(-c2cccs2)nc1S(=O)(=O)c1ccccc1 | -14 | 0 | -18 | 96* | 0
CC1(C)CC(=O)c2cc(C(=O)O)c(=O)n(-c3ccccc3)c2C1 | 5 | 1 | -1 | -3 | -1
S=C(Sc1ccc(Cl)cc1)Sc1ccc(Cl)cc1 | 9 | x | 63* | x | x
COc1ccc(C(=O)OCCCN(C)C)cc1OC | 3 | 0 | 20 | 58* | 0
COCc1nnc(SCC(=O)NCc2ccccc2)n1-c1ccccc1 | -6 | -1 | 0 | -7 | -1
Cc1cc(C)c(C#N)c(Oc2ccccc2Br)n1 | 2 | 0 | 1 | 46 | 1
CCCCOC(=O)COc1ccc(Cl)cc1Cl | x | x | x | x | -1
COC(=O)c1cc(C(=O)OC)cc(-n2c(C)cc(C(=O)CC#N)c2C)c1 | 9 | -3 | -8 | 95* | -2
CCCCOc1ccc(Cl)cc1CSc1nnc(CC)n1N | -54 | -3 | 7 | 88* | 1
